Experimental data as given in ChEMBL document CHEMBL3351774, “Inhibitory activities of propolis and its promising component, caffeic acid phenethyl ester, against amyloidogenesis of human transthyretin” (J Med Chem, 2014).
The source made the active and inactive calls. No cut-off for these calls is given here.

Tests used:
[1] = system: Transthyretin (Homo sapiens), P02766 [V50M]; assay: Competitive binding to TTR V30M mutant (unknown origin) expressed in Escherichia coli at 1 to 80 uM by fluorescence assay
How it was run: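 Thioflavin T competition check: preformed V30M fibrils (10 μM V30M with 66.8 μM thioflavin T, 37 °C, 72 h) were mixed with compounds at 0−80 μM final, with 20 μM thioflavin T and 200 mM Tris-HCl pH 8.0 final. Emission 460−700 nm was recorded with excitation at 440 nm.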

Transthyretin [2] = molecular target: Transthyretin (Homo sapiens, UniProt P02766, V50M); assay: (§1) Inhibition of TTR V30M mutant (unknown origin) expressed in Escherichia coli assessed as inhibition of amyloid fibril formation by fluorescence assay
How it was run: (§2)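 Compounds were tested at 2.5−80 μM with at least four concentrations. EC50 came from a four-parameter logistic least-squares fit. Standard deviations and p values were taken from triplicate experiments.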

[3] = system: Transthyretin (Homo sapiens), P02766 [V50M]; assay: Displacement of ANS from TTR V30M mutant (unknown origin) expressed in Escherichia coli at 1 to 50 uM after 5 mins by fluorescence assay
How it was run: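 ANS displacement on 2 μM Ni-NTA-purified V30M in 50 mM Tris-HCl pH 7.4, 150 mM NaCl at 298 K. ANS and compound were added in sequence, stirred and equilibrated 5 min. Dilution stayed below 0.4%. Emission 400−540 nm was read with excitation at 280 nm.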

[4] = system: Transthyretin (Homo sapiens), P02766 [V50M]; assay: Inhibition of acid-mediated dissociation of TTR V30M mutant (unknown origin) expressed in Escherichia coli after 30 mins by SDS-PAGE
How it was run: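 V30M in 20 mM Tris-Cl pH 8.0, 150 mM NaCl was preincubated with compound (ethanol stock) for 30 min at room temperature. Four volumes of 0.1 M sodium acetate pH 4.5 were then added, and the sample was held at 310 K for 8 days (7.3 μM protein; compound 7.3 or 36.5 μM final). Glutaraldehyde cross-linking ran 5 min and was stopped with borohydride. Bands were resolved by 15% SDS-PAGE and silver-stained.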

[5] = system: Transthyretin (Homo sapiens), P02766 [V50M]; assay: Inhibition of TTR V30M mutant (unknown origin) expressed in Escherichia coli assessed as inhibition of amyloid fibril formation at 20 uM by fluorescence assay
How it was run: as §2, with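 “Acid-mediated aggregation of 10 μM Ni-NTA-purified V30M, read by thioflavin T fluorescence at 484 nm (excitation 440 nm). Compounds” for “Compounds”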

[6] = system: Transthyretin (Homo sapiens), P02766 [V50M]; assay: Inhibition of TTR V30M mutant (unknown origin) expressed in Escherichia coli assessed as inhibition of amyloid fibril formation at 80 uM by fluorescence assay
How it was run: as §2, with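 “Acid-mediated aggregation of 10 μM Ni-NTA-purified V30M, read by thioflavin T fluorescence at 484 nm (excitation 440 nm). Compounds” for “Compounds”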

[7] = system: Transthyretin (Homo sapiens), P02766 [V50M]; assay: Inhibition of TTR V30M mutant (unknown origin) expressed in Escherichia coli assessed as inhibition of amyloid fibril formation at 5 uM by fluorescence assay
How it was run: as §2, with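 “Acid-mediated aggregation of 10 μM Ni-NTA-purified V30M, read by thioflavin T fluorescence at 484 nm (excitation 440 nm). Compounds” for “Compounds”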

[8] = system: Transthyretin (Homo sapiens), P02766 [V50M]; assay: Inhibition of TTR V30M mutant (unknown origin) expressed in Escherichia coli assessed as inhibition of amyloid fibril formation at 10 uM by fluorescence assay
How it was run: as §2, with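 “Acid-mediated aggregation of 10 μM Ni-NTA-purified V30M, read by thioflavin T fluorescence at 484 nm (excitation 440 nm). Compounds” for “Compounds”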

[9] = system: Transthyretin (Homo sapiens), P02766 [V50M]; assay: Inhibition of TTR V30M mutant (unknown origin) expressed in Escherichia coli assessed as inhibition of amyloid fibril formation at 40 uM by fluorescence assay
How it was run: as §2, with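 “Acid-mediated aggregation of 10 μM Ni-NTA-purified V30M, read by thioflavin T fluorescence at 484 nm (excitation 440 nm). Compounds” for “Compounds”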

[10] = system: Transthyretin (Homo sapiens), P02766 [V50M]; assay: as §1; how it was run: as §2
Transthyretin [11] = molecular target: Transthyretin (Homo sapiens, UniProt P02766, I104T); assay: Inhibition of TTR I84T mutant (unknown origin) expressed in Escherichia coli assessed as inhibition of amyloid fibril formation by fluorescence assay
Transthyretin [12] = molecular target: Transthyretin (Homo sapiens, UniProt P02766, L75P); assay: Inhibition of TTR L55P mutant (unknown origin) expressed in Escherichia coli assessed as inhibition of amyloid fibril formation by fluorescence assay

Row | SMILES | Activity [1] | EC50 (Transthyretin [2]; read-out: EC50) [µM] | inhibition [5] [%] | further results
1 | COc1ccc(/C=C/C(=O)OCCc2ccccc2)cc1O | inactive | 11 |  | 
2 | COc1ccc(/C=C/C(=O)OCCc2ccccc2)cc1OC | inactive | 58 |  | 
3 | COc1cc(/C=C/C(=O)OCCc2ccccc2)ccc1O | inactive | 7.9 | < 20 | Activity [3]: Active; inhibition [4]: Dose-dependent effect
4 | COc1ccc(CC(C)C(C)Cc2ccc(OC)c(OC)c2)cc1OC (stereo not drawn) |  |  | < 20 | EC50 (Transthyretin [2]): Not Active
5 | CCCCCCCCOC(=O)/C=C/c1ccc(O)c(O)c1 |  |  | 47 | inhibition [6]: 53%; inhibition [7]: 27%; inhibition [8]: 44%; inhibition [9]: 49%
6 | COc1cc(CNC(=O)CCCC/C=C/C(C)C)ccc1O |  |  | < 20 | 
7 | COc1cc(C[C@H]2COC(=O)[C@@H]2Cc2ccc(O)c(OC)c2)ccc1O |  |  | < 12 | 
8 | O=C(/C=C/c1ccc(O)c(O)c1)O[C@@H]1C[C@](O)(C(=O)O)C[C@@H](O)[C@H]1O |  |  |  | inhibition [10]: inactive
9 | O=C(/C=C/c1ccccc1)OCCc1ccccc1 |  |  |  | inhibition [10]: inactive
10 | O=C(O)c1cc(-c2ccc(F)cc2F)ccc1O |  |  | < 20 | 
11 | O=C1OC[C@H](Cc2cccc(O)c2)[C@H]1Cc1cccc(O)c1 |  |  | < 20 | 
12 | OC[C@H](Cc1cccc(O)c1)[C@H](CO)Cc1cccc(O)c1 |  |  | < 20 | 
13 | c1cc2c(cc1[C@H]1OC[C@H]3[C@@H]1CO[C@@H]3c1ccc3c(c1)OCO3)OCO2 |  |  | < 20 | 
14 | O=C(/C=C/c1ccc(O)c(O)c1)OCc1ccccc1 [BENZYL CAFFEATE] | Active | 16 |  | 
15 | O=C(/C=C/c1ccc(O)c(O)c1)OCCc1ccccc1 [CAFFEIC ACID PHENETHYL ESTER] | inactive | 8.6 | < 20 | Activity [3]: Active
16 | O=C(O)/C=C/c1ccc(O)c(O)c1 [CAFFEIC ACID] | inactive | 97 |  | 
17 | COc1cc(CC(C)C(C)Cc2ccc(O)c(OC)c2)ccc1O (stereo not drawn) [DIHYDROGUAIARETIC ACID] | inactive | 6.3 | < 20 | Activity [3]: Active
18 | CCOC(=O)/C=C/c1ccc(O)c(O)c1 [ETHYL CAFFEATE] | inactive | 23 | < 20 | Activity [3]: Active
19 | COC(=O)/C=C/c1ccc(O)c(O)c1 [METHYLCAFFEATE] | inactive | 67 |  | 
20 | CC(Cc1ccc(O)c(O)c1)C(C)Cc1ccc(O)c(O)c1 (stereo not drawn) [NORDIHYDROGUAIARETIC ACID] | inactive | 7.3 | < 20 | Activity [3]: Active; EC50 (Transthyretin [11]): 8.5 µM; EC50 (Transthyretin [12]): 12.6 µM
21 | CC(C)=CCOC(=O)/C=C/c1ccc(O)c(O)c1 [PRENYL CAFFEATE] | inactive | 21 | < 20 | 
22 | O=C(/C=C/c1ccc(O)c(O)c1)O[C@H](Cc1ccc(O)c(O)c1)C(=O)O [ROSMARINIC ACID] | inactive | 8.6 |  | 
